Structures are written as SMILES. Entries after “also recorded” stand apart in the source; their conditions may differ. *1 amine or outer side, *2 acyl side, *3 side chain or, on linkers, in order; H or OH if unused. Where a SMILES comes first, the peptide text is derived from it. Bridges are numbered along the chain shown (N, C = ends). Roman numbers before positions name the chains, in order. [ ]: non-standard residue; d: D form. X2 = O=C(O)CCC(=O)N1C[C@H](N[*:2])[C@@H](C(=O)[*:1])C1; X1 = O=C([C@H]1CCC[C@@H]1N[*:1])[*:2]; S5 = C=CCCC[C@](C)(N)C(=O)O A value given as a limit tells only on which side of the number the result lay.

Consider four compounds from PMC4687753 (Journal of the American Chemical Society, 2015).

For series [1], the system named is MEFs. The series can be described thus: Cell killing assay. It is filed as cell-based, mouse. As to conditions: 10 μM, 24 hours, CellTiter-Glo, two independent experiments. The essentials: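 Mouse embryonic fibroblasts kept in DME KELSO medium with 10% FBS, 250 μM L-asparagine and 50 μM 2-mercaptoethanol. Given 10 μM test compound or DMSO for 24 h. Viability measured by CellTiter-Glo luminescence (intracellular ATP) relative to DMSO; mean ± SD of two independent experiments.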
For orientation: ATP-based viability assays read luminescence as a measure of living cells.

Series [2] concerns MDA-MB-231. In words: Cell killing assay. It is filed as cell-based. As to conditions: MDA-MB-231 (mammary), 10 μM, 24 hours, CellTiter-Glo, two independent experiments.
Series [3] has as its system MDA-MB-468. In words: Cell killing assay. Type of series: cell-based. As to conditions: MDA-MB-468 (mammary), 10 μM, 24 hours, CellTiter-Glo, two independent experiments.
For series [4], the system named is LIM-2405. In words: Cell killing assay. Type of series: cell-based. As to conditions: LIM-2405 (colon), 10 μM, 24 hours, CellTiter-Glo, two independent experiments. In outline: (§1)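 Human tumour lines grown in RPMI with 10% FBS. Seeded at 1.5×10³ cells/well, then washed with serum-free medium after 24 h. Exposed to 10 μM test compound or DMSO in serum-free medium for 2 h, then FBS added to 10% final, for 24 h total exposure. Viability read as CellTiter-Glo luminescence (intracellular ATP) relative to DMSO; mean ± SD of two independent experiments.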

The subject of series [5] is SW480. In words: Cell killing assay. Type of series: cell-based. As to conditions: SW480 (colon), 10 μM, 24 hours, CellTiter-Glo, two independent experiments. In outline: as §1
For series [6], the system named is A549. The series can be described thus: Cell killing assay. Type of series: cell-based. As to conditions: A549 (lung), 10 μM, 24 hours, CellTiter-Glo, two independent experiments. The essentials: as §1
The subject of series [7] is U937 lymphoma cells. As to conditions: CellTiter-Glo; for effect of caspase inhibitor Q-VD-OPh on loss of U937 viability: 50 μM Q-VD-OPh, 2 hours; for cell viability relative to DMSO control: U937, 10 μM, 24 hours, two independent experiments; for U937 cell viability after 2 hours of treatment: titration, 2 hours serum-free, absence of caspase inhibitor.
In series [8] the target is proteinase K (Parengyodontium album, UniProt P06873). The series can be described thus: Protease susceptibility assay. As to conditions: same conditions as t1/2.
Chain of proteinase K (P06873 106-384, species assumed): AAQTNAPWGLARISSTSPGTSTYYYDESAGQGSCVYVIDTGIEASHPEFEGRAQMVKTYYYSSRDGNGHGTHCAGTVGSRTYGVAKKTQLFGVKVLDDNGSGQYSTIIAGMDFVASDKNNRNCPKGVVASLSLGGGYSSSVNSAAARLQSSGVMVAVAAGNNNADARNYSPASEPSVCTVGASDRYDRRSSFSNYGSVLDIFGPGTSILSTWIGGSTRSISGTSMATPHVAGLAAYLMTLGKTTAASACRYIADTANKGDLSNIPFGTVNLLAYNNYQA
The target in series [9] is Bcl-xL (Homo sapiens, UniProt Q07817). The series can be described thus: SPR solution competition assay. It is filed as binding.
Chain of Bcl-xL (Q07817 1-209 limits assumed, species assumed): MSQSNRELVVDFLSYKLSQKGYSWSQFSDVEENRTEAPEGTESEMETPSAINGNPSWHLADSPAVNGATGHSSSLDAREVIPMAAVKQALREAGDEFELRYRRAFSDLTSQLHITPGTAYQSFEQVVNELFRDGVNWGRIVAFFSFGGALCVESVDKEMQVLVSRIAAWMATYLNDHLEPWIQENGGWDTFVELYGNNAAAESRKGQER
Series [10] addresses Mcl-1 (Homo sapiens, UniProt Q07820). In words: SPR solution competition assay. It is filed as binding.
In series [11] the target is Bcl-2 (Homo sapiens, UniProt P10415). The series can be described thus: SPR solution competition assay. Type of series: binding.
Chain of Bcl-2 (P10415 1-217 limits assumed): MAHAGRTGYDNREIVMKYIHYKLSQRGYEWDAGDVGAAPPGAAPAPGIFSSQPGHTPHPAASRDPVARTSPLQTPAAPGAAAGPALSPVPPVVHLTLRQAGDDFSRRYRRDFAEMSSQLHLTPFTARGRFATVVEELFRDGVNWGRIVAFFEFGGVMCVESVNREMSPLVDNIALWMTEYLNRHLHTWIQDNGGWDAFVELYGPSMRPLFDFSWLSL
Series [12] has as its system wild-type mouse embryonic fibroblasts (MEFs). In words: Cytochrome c release assay, permeabilized cells. It is filed as cell-based. As to conditions: digitonin-permeabilized wt MEFs, 10 μM peptide, 1 hour, western blot.
The test system of series [13] is bax−/−/bak−/− mouse embryonic fibroblasts (MEFs). The series can be described thus: Cytochrome c release assay, permeabilized cells. Type of series: cell-based. As to conditions: digitonin-permeabilized bax−/−/bak−/− MEFs, 10 μM peptide, 1 hour, western blot.
The test system of series [14] is unpermeabilized U937 cells. In words: Cytochrome c release assay, unpermeabilized cells. Type of series: cell-based. As to conditions: unpermeabilized U937, 10 μM peptide, 3 hours at 37°C, western blot. Background: In western blotting, separated proteins are transferred to a membrane and probed.

Chain of Mcl-1 (Q07820 171-327 limits assumed): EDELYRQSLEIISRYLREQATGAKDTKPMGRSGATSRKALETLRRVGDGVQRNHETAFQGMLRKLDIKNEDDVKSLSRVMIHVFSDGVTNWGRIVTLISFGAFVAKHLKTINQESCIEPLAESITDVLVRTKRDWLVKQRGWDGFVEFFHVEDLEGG

As to `CC[C@H](C)[C@H](NC(C)=O)C(=O)N[C@@H](Cc1c[nH]c2ccccc12)C(=O)N[C@H](C(=O)N[C@@H](C)C(=O)N[C@@H](CCC(N)=O)C(=O)N[C@@H](CCC(=O)O)C(=O)N[C@@H](CC(C)C)C(=O)N[C@@H](CCCNC(=N)N)C(=O)N[C@@]1(C)CCC/C=C\CCC[C@@](C)(C(=O)N[C@@H](Cc2ccccc2)C(=O)N[C@@H](CC(N)=O)C(=O)N[C@@H](C)C(=O)N[C@@H](Cc2ccc(O)cc2)C(=O)N[C@@H](Cc2ccc(O)cc2)C(=O)N[C@@H](C)C(=O)N[C@@H](CCCNC(=N)N)C(=O)N[C@@H](CCCNC(=N)N)C(N)=O)NC(=O)[C@H](CC(=O)O)NC(=O)CNC(=O)[C@H]([C@@H](C)CC)NC1=O)[C@@H](C)CC` [α-1, reference compound], the “cell viability relative to DMSO control” value is reported as “essentially no effect” in [1]; “no significant cell death” in [2]; “no significant cell death” in series [3]; “no significant cell death” in series [4]; “no significant cell death” in series [5]; “no significant cell death” in series [6]. In addition, in series [7], the “cell viability relative to DMSO control” value was “efficiently killing U937 lymphoma cells”. Also, the “effect of caspase inhibitor Q-VD-OPh on loss of U937 viability” value in series [7] was “attenuated by Q-VD-OPh”. Further, the “U937 cell viability after 2 hours of treatment” value in series [7] is reported as “significant reduction in cell viability”. Besides, the “increase in half-life relative to α-Bim” value in [8] is listed as ~ 6 fold.

As usually defined, the IC50 is the concentration that gives 50% inhibition. A higher IC50 goes with a need for much substance. In the case of `C=CCCC[C@](C)(NC(=O)[C@H](CC(=O)O)NC(=O)CNC(=O)[C@@H](NC(=O)[C@](C)(CCCC=C)NC(=O)[C@H](CCCNC(=N)N)NC(=O)[C@H](CC(C)C)NC(=O)[C@H](CCC(=O)O)NC(=O)[C@H](CCC(N)=O)NC(=O)[C@H](C)NC(=O)[C@@H](NC(=O)[C@H](Cc1c[nH]c2ccccc12)NC(=O)[C@@H](NC(C)=O)[C@@H](C)CC)[C@@H](C)CC)[C@@H](C)CC)C(=O)N[C@@H](Cc1ccccc1)C(=O)N[C@@H](CC(N)=O)C(=O)N[C@@H](C)C(=O)N[C@@H](Cc1ccc(O)cc1)C(=O)N[C@@H](Cc1ccc(O)cc1)C(=O)N[C@@H](C)C(=O)N[C@@H](CCCNC(=N)N)C(=O)N[C@@H](CCCNC(=N)N)C(N)=O` [α-1-LIN], the half-maximal inhibitory concentration (IC50) in series [9] amounted to 80 nM; in series [10], 4 nM; in series [11] it was 189 nM.

For `CC[C@H](C)[C@H](NC(C)=O)C(=O)N[C@H]1CCC[C@@H]1C(=O)N[C@H](C(=O)N[C@@H](C)C(=O)N[C@@H](CCC(N)=O)C(=O)N[C@H]1CN(C(=O)CCC(=O)O)C[C@@H]1C(=O)N[C@@H](CC(C)C)C(=O)N[C@@H](CCCNC(=N)N)C(=O)N[C@@]1(C)CCC/C=C\CCC[C@@](C)(C(=O)N[C@@H](Cc2ccccc2)C(=O)N[C@@H](CC(N)=O)C(=O)N[C@H]2CCC[C@@H]2C(=O)N[C@@H](Cc2ccc(O)cc2)C(=O)N[C@@H](Cc2ccc(O)cc2)C(=O)N[C@@H](C)C(=O)N[C@@H](CCCNC(=N)N)C(=O)N[C@@H](CCCNC(=N)N)C(N)=O)NC(=O)[C@H](CC(=O)O)NC(=O)CNC(=O)[C@H]([C@@H](C)CC)NC1=O)[C@@H](C)CC` [α/β-1] (I: LR[S5]IGD[S5]FN[X1]YYARR-NH2 / II: Ac-I[X1]IAQ; staple (Z) I:3-I:7; linker I:N-II:C via X2), the figures for the “cytochrome c release from pellet fraction to soluble cytosolic fraction” value in series [12] and in series [13] were “able to induce cytochrome c release” and “but not in bax^−/−/bak^−/− MEFs”, respectively. Also, the “cell viability relative to DMSO control” value is given as “essentially no effect” in series [1]; “no significant cell death” in series [2]; “no significant cell death” in series [3]; “no significant cell death” in series [4]; “no significant cell death” in series [5]; “no significant cell death” in [6]. The “cell viability relative to DMSO control” value in series [7] is “potently impacted U937 lymphoma cell viability”. Also, the “location of cytochrome c after treatment of intact cells” value in series [14] is given as “most of the cytochrome c was present in the soluble fraction”. The “effect of caspase inhibitor Q-VD-OPh on loss of U937 viability” value in [7] was “attenuated by Q-VD-OPh”. The “U937 cell viability after 2 hours of treatment” value in series [7] was “significant reduction in cell viability”. The “increase in half-life relative to the stapled peptide α-1” value in series [8] is over 90 fold. In series [8], the “increase in half-life relative to α-Bim” value was over 500 fold.

Turning to `CC[C@H](C)[C@H](NC(C)=O)C(=O)N[C@H]1CCC[C@@H]1C(=O)N[C@H](C(=O)N[C@@H](C)C(=O)N[C@@H](CCC(N)=O)C(=O)N[C@H]1CN(C(=O)CCC(=O)O)C[C@@H]1C(=O)N[C@@H](CC(C)C)C(=O)N[C@@H](CCCNC(=N)N)C(=O)N[C@H]1CCC[C@@H]1C(=O)N[C@H](C(=O)NCC(=O)N[C@@H](CC(=O)O)C(=O)N[C@H]1CCC[C@@H]1C(=O)N[C@@H](Cc1ccccc1)C(=O)N[C@@H](CC(N)=O)C(=O)N[C@H]1CCC[C@@H]1C(=O)N[C@@H](Cc1ccc(O)cc1)C(=O)N[C@@H](Cc1ccc(O)cc1)C(=O)N[C@@H](C)C(=O)N[C@@H](CCCNC(=N)N)C(=O)N[C@@H](CCCNC(=N)N)C(N)=O)[C@@H](C)CC)[C@@H](C)CC` [α/β-2] (I: LR[X1]IGD[X1]FN[X1]YYARR-NH2 / II: Ac-I[X1]IAQ; linker I:N-II:C via X2), the “cytochrome c release from pellet fraction to soluble cytosolic fraction” value in series [12] was “Slightly less cytochrome c release; also recorded: able to induce cytochrome c release”; in series [13], “but not in bax^−/−/bak^−/− MEFs”. Also, the “location of cytochrome c after treatment of intact cells” value in series [14] is reported as “cytochrome c exclusively in the pellet”.
